Here are results for 13 compounds from ChEMBL document CHEMBL5346963, “Innovative Strategy toward Mutant CFTR Rescue in Cystic Fibrosis: Design and Synthesis of Thiadiazole Inhibitors of the E3 Ligase RNF5” (J Med Chem, 2023).

Data set [1] deals with CFBE41o-. The experiment in a line: Antiproliferative activity against human CFBE41o- cells harbouring CFTR F508del mutant/HS-YFP at 5 uM incubated for 48 hrs. The format is toxicity, cell-based. In a few lines: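 Cells plated at 5000/well and treated after 6 h with compound (5 μM) or DMSO. Cell-covered area was followed by the YFP signal over 48 h on a high-content imager. Means ± SEM, n = 6. Three independent experiments; ANOVA with Dunnett test.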

Data set [2] is described as follows: Aggregation property of the compound in PBS buffer at pH 7.5 by 1D 1H-NMR analysis. The format is physicochemical. In a few lines: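 Solubility by 1H 1D NMR and aggregation by WaterLOGSY at 298 K in PBS pH 7.5 with 1 μM ZnCl2, 1 mM DTT, 10% D2O, 1% DMSO-d6. Theoretical concentrations 20, 50 and 100 μM, with 200 μM 4-trifluoromethyl benzoic acid as internal reference. WaterLOGSY: mixing time 1.7 s, relaxation delay 2 s, 256 scans.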

Data set [3] concerns the target E3 ubiquitin-protein ligase RNF5 (Homo sapiens) (UniProt Q99942). The experiment in a line: Binding affinity to recombinant human RNF5 (1 to 117 residues) expressed in Escherichia coli BL21(DE3) at 50 uM by Microscale thermophoresis analysis. In outline:
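Human RNF5 aa 1–117 was expressed GST-tagged in E. coli BL21(DE3) with 0.2 mM IPTG for 5 h at 37 °C. It was purified on glutathione resin, TEV-cleaved, and RED-NHS labelled (5 nM). Binding check was run in PBS with 0.05% Tween-20, 0.1% PEG-8000 and 1 μM ZnCl2, ± 1 mM DTT, at ≤5% DMSO. Medium MST power, 20% excitation.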
For orientation: In MST a laser heats a spot of the sample, and binding alters the fluorescence response.

Data set [4] deals with CFBE41o-. Description: Induction of autophagy in human CFBE41o- cells harbouring CFTR F508del mutant assessed as increase in number of autophagic vacuoles at 5 uM incubated for 24 hrs by confocal microscopy based analysis. The format is functional, cell-based. In a few lines: (§1)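 CFBE41o– F508del/HS-YFP cells (50,000/well) were treated 24 h with compound (5 μM), VX-809 (1 μM) or DMSO. SAR405 (2 μM) and torin1 (20 nM) were added near the end of incubation. Cells were then loaded with 50 μM MDC in PBS for 10 min at 37 °C, washed, and imaged. MDC spot number was normalized to control. n = 3; ANOVA with Dunnett test.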

The test system of data set [5] is CFBE41o-. The experiment in a line: Induction of apoptosis in human CFBE41o- cells assessed as increase in apoptosis at 1 uM incubated for 24 hrs by Hoechst 33342 and propidium iodide staining based analysis. The format is toxicity, cell-based. In a few lines: (§2)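 Cells were plated at 10,000/well and treated after 6 h with compound (5, 20, 100 μM), VX-809 (1 μM), MG132 (50 μM) or DMSO for 24 h. Hoechst 33342 counted total nuclei and propidium iodide counted apoptotic nuclei, by high-content imaging. Means ± SEM; ANOVA with Dunnett test.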

Data set [6] deals with CFBE41o-. The experiment in a line: Induction of autophagy in human CFBE41o- cells harbouring CFTR F508del mutant assessed as increase in number of autophagic vacuoles at 20 nM incubated for 3 hrs by confocal microscopy based analysis. The format is functional, cell-based. In a few lines:
as §1

The subject of data set [7] is Cystic fibrosis transmembrane conductance regulator (Homo sapiens), P13569 [F508del]. Description: Corrector activity at CFTR F508del mutant in human CFBE41o- cells assessed as decrease in accumulation of ubiquitylated CFTR at 10 uM incubated for 4 hrs in presence of MG-132 by Western blot analysis. The format is cell-based. In a few lines: (§3)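 Confluent CFBE41o– F508del cells were treated 24 h, with MG-132 (10 μM) or DMSO in the last 4 h. Lysate (600 μg protein) was immunoprecipitated with rabbit anti-CFTR (2 μg, 1 h RT) and protein A/G beads, then eluted reducing. Samples ran on 4–15% gradient SDS-PAGE and were western blotted. Bands were read by chemiluminescence, with densitometry of ubiquitylated CFTR.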
In general terms: Immunoblotting shows a protein as a band on a membrane.

For data set [8] the test system is unchanged. Description: Corrector activity at CFTR F508del mutant in human CFBE41o- cells assessed as appearance of CFTR mutant forms at 10 uM incubated for 4 hrs by Western blot analysis. The format is cell-based.
For data set [9], the system named is CFBE41o-. Description: Induction of apoptosis in human CFBE41o- cells assessed as increase in apoptosis at 100 uM incubated for 24 hrs by Hoechst 33342 and propidium iodide staining based analysis. The format is toxicity, cell-based. In outline: as §2
In data set [10] the test system is Cystic fibrosis transmembrane conductance regulator (Homo sapiens), P13569 [F508del]. The experiment in a line: Corrector activity at CFTR F508del mutant in human CFBE41o- cells assessed as rescue of CFTR mutant at 3 uM incubated for 24 hrs in presence of VX-661 by Western blot analysis. The format is cell-based.
Chain of Cystic fibrosis transmembrane conductance regulator (Homo sapiens), P13569 [F508del] (P13569 as listed by the source): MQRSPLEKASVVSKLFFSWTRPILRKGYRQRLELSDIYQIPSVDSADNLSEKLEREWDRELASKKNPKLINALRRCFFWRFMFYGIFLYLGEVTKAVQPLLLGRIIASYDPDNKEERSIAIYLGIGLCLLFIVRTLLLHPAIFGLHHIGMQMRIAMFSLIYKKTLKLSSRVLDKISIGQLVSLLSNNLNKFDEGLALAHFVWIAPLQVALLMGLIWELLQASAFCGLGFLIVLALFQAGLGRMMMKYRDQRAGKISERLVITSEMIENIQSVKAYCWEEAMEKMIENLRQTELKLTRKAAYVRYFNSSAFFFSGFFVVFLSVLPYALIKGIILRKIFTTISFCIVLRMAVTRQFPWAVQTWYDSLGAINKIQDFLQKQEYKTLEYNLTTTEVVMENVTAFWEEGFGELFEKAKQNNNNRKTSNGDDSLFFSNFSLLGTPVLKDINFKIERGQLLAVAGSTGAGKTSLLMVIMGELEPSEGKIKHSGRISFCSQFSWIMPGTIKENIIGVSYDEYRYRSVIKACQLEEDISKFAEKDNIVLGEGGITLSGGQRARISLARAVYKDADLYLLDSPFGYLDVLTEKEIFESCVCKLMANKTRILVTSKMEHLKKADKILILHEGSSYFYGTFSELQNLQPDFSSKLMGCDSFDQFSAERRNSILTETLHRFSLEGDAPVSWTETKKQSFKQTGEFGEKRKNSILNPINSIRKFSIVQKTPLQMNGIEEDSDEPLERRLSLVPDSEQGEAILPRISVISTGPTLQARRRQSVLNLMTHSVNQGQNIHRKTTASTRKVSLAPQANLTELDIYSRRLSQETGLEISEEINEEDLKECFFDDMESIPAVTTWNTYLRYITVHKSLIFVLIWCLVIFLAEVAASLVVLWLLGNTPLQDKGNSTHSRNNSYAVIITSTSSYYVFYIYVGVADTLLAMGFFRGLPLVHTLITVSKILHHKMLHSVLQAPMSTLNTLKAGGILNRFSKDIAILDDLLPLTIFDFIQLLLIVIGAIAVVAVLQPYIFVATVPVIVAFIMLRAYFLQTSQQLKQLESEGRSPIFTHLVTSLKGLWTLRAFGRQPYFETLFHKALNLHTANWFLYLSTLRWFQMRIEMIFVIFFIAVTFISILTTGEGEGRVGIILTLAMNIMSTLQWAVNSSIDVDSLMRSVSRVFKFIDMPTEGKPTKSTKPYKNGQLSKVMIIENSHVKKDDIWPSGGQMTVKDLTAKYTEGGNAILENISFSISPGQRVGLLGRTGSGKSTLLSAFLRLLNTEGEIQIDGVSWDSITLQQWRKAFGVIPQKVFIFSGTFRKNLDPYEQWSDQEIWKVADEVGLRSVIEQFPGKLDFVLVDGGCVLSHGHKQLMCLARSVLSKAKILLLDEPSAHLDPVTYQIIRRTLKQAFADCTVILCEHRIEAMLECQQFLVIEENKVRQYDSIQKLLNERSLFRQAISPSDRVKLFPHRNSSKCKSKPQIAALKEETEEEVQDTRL
The test system is the same in data set [11]. The experiment in a line: Corrector activity at CFTR F508del mutant in human CFBE41o- cells assessed as decrease in accumulation of ubiquitylated CFTR at 3 uM incubated for 24 hrs in presence of VX-661 by Western blot analysis. The format is cell-based. In outline: as §3

The source made the active and inactive calls. Unless noted, no cut-off for these calls is given here.

Chain of E3 ubiquitin-protein ligase RNF5 (Homo sapiens) (Q99942 whole entry, the tested form may be a part): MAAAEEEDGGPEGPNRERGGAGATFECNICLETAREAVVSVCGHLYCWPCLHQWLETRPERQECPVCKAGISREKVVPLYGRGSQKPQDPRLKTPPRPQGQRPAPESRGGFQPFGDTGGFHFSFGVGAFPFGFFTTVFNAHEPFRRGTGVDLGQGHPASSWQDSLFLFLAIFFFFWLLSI

Consider `Cc1cccc(Cn2c(C)ns/c2=N\C(=N\c2ccccc2)c2ccccc2)c1`, for which the Activity entry in the data set on CFBE41o- [1] is “Non-Toxic”. With `Cc1ns/c(=N\C(=N\c2ccccc2)c2ccccc2)n1Cc1ccc(Cl)cc1`, the Activity result with CFBE41o- [1] is reported as “Non-Toxic”. For `Cc1ns/c(=N\C(=N\c2ccncc2)c2ccccc2)n1Cc1ccccc1`, the Activity entry in [2] is given as “Not Active”. Turning to `Cc1ns/c(=N\C(=N\c2ccccc2)c2ccccc2)n1Cc1ccc(C(=O)O)cc1`, the Activity result in data set [2] is recorded as “Not Active”. Also, the outcome in data set [3] was Active. In the case of `Cc1ns/c(=N\C(=N\c2ccccc2)c2ccccc2)n1Cc1ccc(Br)cc1`, in the data set on CFBE41o- [4], the outcome was Active. Further, in the data set with CFBE41o- [1], the Activity entry was “Non-Toxic”. Consider `Cc1ccccc1Cn1c(C)ns/c1=N\C(=N\c1ccccc1)c1ccccc1`, for which, in the data set with CFBE41o- [1], the Activity entry is “Non-Toxic”. In the case of `Cc1ccc(NC(=O)C2(c3ccc4c(c3)OC(F)(F)O4)CC2)nc1-c1cccc(C(=O)O)c1` [LUMACAFTOR], the values for the Activity result with CFBE41o- [1] and with CFBE41o- [5] were “Non-Toxic” and “Toxic”, respectively. In the case of `CCC(=O)N1CCN(c2ccc(-n3c(=O)ccc4cnc5ccc(-c6cnc7ccccc7c6)cc5c43)cc2C(F)(F)F)CC1`, the result with CFBE41o- [6] was Active. For the compound `Cc1ns/c(=N\C(=N\c2ccccc2)c2ccccc2)n1Cc1cccc(Cl)c1`, the Activity result in the data set with CFBE41o- [1] is “Non-Toxic”. For the compound `CC(C)C[C@@H](C=O)NC(=O)[C@H](CC(C)C)NC(=O)[C@H](CC(C)C)NC(=O)OCc1ccccc1`, in data set [7], the outcome was inactive. In addition, the outcome in data set [8] was Active. As for `COc1ccccc1Cn1c(C)ns/c1=N\C(=N\c1ccccc1)c1ccccc1`, the Activity entry in the data set with CFBE41o- [9] is “Toxic”; in the data set with CFBE41o- [1], “Non-Toxic”.

Regarding `Cc1ns/c(=N\C(=N\c2ccccc2)c2ccncc2)n1Cc1ccccc1`, the Activity entry is reported as “Not Active” in [2] and “Non-Toxic” in the data set with CFBE41o- [1]. Also, the result with CFBE41o- [4] was inactive.

For `Cc1nn(C)cc1S(=O)(=O)NC(=O)c1ccc(-n2ccc(OCC(C)(C)C(F)(F)F)n2)nc1N1C[C@@H](C)CC1(C)C`, the outcome in data set [10] and in [11] was Active.
